System: MS2 coat protein
Assay: apparent Kd, MS2 coat protein; higher = weaker binding; RNA-MaP array; FMN 200 µM where present
Method in brief: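 The apparent Kd is the median of filtered binding-curve fits, one per cluster, to green signal normalised to red-channel RNA signal and control-cluster median Fmax. The clusters were on Illumina sequencing chips, and stalled E. coli RNA polymerase had transcribed the designs on them. Titration used SNAP-549-labelled MS2 coat protein from 0.7 or 1.5 nM, doubling to 3 µM, without and then with constant ligand, in 100 mM Tris-HCl pH 7.5, 80 mM KCl, 4 mM MgCl2, BSA, DTT, yeast tRNA and Tween-20.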

[1] = designed as: ON switch for flavin mononucleotide, no ligand
[2] = ligand present: flavin mononucleotide, designed as: ON switch for flavin mononucleotide
[3] = designed as: OFF switch for flavin mononucleotide, no ligand
[4] = ligand present: flavin mononucleotide, designed as: OFF switch for flavin mononucleotide

| Sequence | apparent Kd [1] | apparent Kd [2] | apparent Kd [3] | apparent Kd [4] |
| --- | --- | --- | --- | --- |
| ACCAGAACAUGAGGAUCACCCAUGUAUCUAUACCAAGCGACACAGGAUAUACAAAGCGAAAGCGGGUAGAAGGGUGAUCAUGCA | 0.0635 µM | 0.182 µM |  |  |
| GGGUGACAUGAGGAUCACCCAUGUCAGGAUAUGAUACUAUGUACUUCGGUACAUAGUAUCAGAAGGGACAUCCC |  |  | 0.0484 µM | 0.158 µM |
| GUCAGACGAGGAUAUAGAUUUAAGUACAUGAGGAUCACCCAUGUACAUAUGUAUUUAGAUUUAGAAGGCGUCUGAC |  |  | 0.0283 µM | 0.0316 µM |
| AUCAGCUCGUCAGGAUAUACGUCACUGCGUCAGCAGUGUGGUAAGAUCACAUGAGGAUCACCCAUGUAGAAGGGAAGAGCUGAU |  |  | 0.0151 µM | 0.232 µM |
| GCAUCCAAAGUGAGGAUAUACCUCUGGAUACAGAGGUAGAAGGCACAUGAGGAUCACCCAUGUUCCUAGGAUGC |  |  | 0.0153 µM | 0.0742 µM |
| GGGUACAUCGGAGGAUAUCAUGUAAAUACAUGAGGAUCACCCAUGUCGAUGGAGACAACGGAGAUUGAGAAGGCCGAUGUACCG | 0.952 µM | 0.108 µM |  |  |
| GCGCUUAUACAGAAGGCCAUAUACAUGAGGAUCACCCAUGUUAUUUGGUGGAGGAUAUGUUUAUUAUUACAGGUAGAUGAGCGC | 0.0063 µM | 0.00572 µM |  |  |
| AAAUUAAGGAGAGGAUAUUGACAUGAGGAUCACCCAUGUAUUUGGGAGUGUUUACUGAAUUCUUACGAGAAGGCUUACGAAAUU |  |  | 0.308 µM | 0.234 µM |
| CACAAGAAAGUCGAAGGUUGAAGUAGAAGGUCUAUAACAUGACAUGAGGAUCACCCAUGUGCCAAGAAGGAUAUGCUUUAAUCG |  |  | 0.00797 µM | 0.00653 µM |
| CUUUUGUGAGGAUAUCAGUAGUAAUACAAUAGUAUUACUACUGAGAAGGUACAUGAGGAUCACCCAUGUUCCUC |  |  | 0.0178 µM | 0.0212 µM |
| GGGUUGGGAGGAUAUCCAAUAUAUGACAUGAGGAUCACCCAUGUUUCCACUCGUACCUCCGGAGAAGGCCCUUCCC |  |  | 0.0193 µM | 0.02 µM |
| GCUGCGCGAGGAUAUGCGGUUCGGGCGGUGGCCGCUGGCGGACAUGAGGAUCACCCAUGUAGAAGGCGUGCGGG |  |  | 0.0225 µM | 0.0232 µM |
| UGGUACUAGGGAGGAUAUGUGAAGAUACAUGAGGAUCACCCAUGUUUAAGAAUGCCGAGAGGCAACUAGAAGGCCCUAGUACCU | 0.0085 µM | 0.00565 µM |  |  |
| UAUUAUAUAGAGAAGGACAUGAGGAUCACCCAUGUCGCCGGGCCCGGGAAACCGGGCCCGGCCAUGUAGGAUAUCUAUAUGGUA |  |  | 0.00496 µM | 0.00586 µM |
| CUAUGCGGAAUAGGAUAUUCAUUCAUGAGGAUAGAAGAAGGGUUACAUGAGGAUCACCCAUGUAUACACAUGAGGAUCCCUUAG |  |  | 0.15 µM | 0.156 µM |
| UCGGCGCGAGGAUAUGCGGCUGCUGCUUCGGGCCGUGGCGUACAUGAGGAUCACCCAUGUAGAAGGCGCGCCGC |  |  | 0.0131 µM | 0.0141 µM |
| AGGAGUUUGUAGAAGGACGACUAUUAAGUUUUCGUAGGAUAUACUAUUUACAUGAGGAUCACCCAUGUUUAAAUGGAACAAUGU |  |  | 0.00785 µM | 0.00908 µM |
| ACCUCACAUGAGGAUCACCCAUGUUAGGAUAUUAAAUAGCGCGCAAAACAGCCCUGUAUGAGAAGGAGCUGGGA |  |  | 0.0136 µM | 0.0149 µM |
| AAUUAAUUAAUACAUGAGGAUCACCCAUGUAAUUAUUAGAUCAAGGAUAUCAGCUCGUUUAGAGCUGAGAAGGUGAUCACAUGU | 0.373 µM | 0.109 µM |  |  |
| CGCAAGUAUACAUGAGGAUCACCCAUGUUUGAUAGGGUUUUCAGAAGGUACAAUUAGAGAUAGAGUAAGGAUAUGAAAUUUGCG | 0.125 µM | 0.0247 µM |  |  |
| UUUGGGAGCACAGGAUAUGGCACCUCGAAGGCGCCAGAAGGGUGAUUCUGUUGGUGGCCACAUGAGGAUCACCCAUGUGCCUCC | 0.0295 µM | 0.0369 µM |  |  |
| GGUGCGUUUGUGAGGAUAUGCUGGUCCUUGGAUCGGCAGAAGGCACAUGAGGAUCACCCAUGUGGUGUCGUACC |  |  | 0.31 µM | 0.0296 µM |
| GCUUGUGAAGGAUAUACUGGCGGCAUGCGCUCGACACGCGCACAUGAGGAUCACCCAUGUAGAAGGUCAAACGU |  |  | 0.0172 µM | 0.0177 µM |
| GGCUUAAACACAGGAUAUGGCCUCAGAGUAAGGCCAGAAGGGUGAAGUUCUCAUACAUGAGGAUCACCCAUGUCAAGGAGGCUA | 0.521 µM | 0.204 µM |  |  |

| Sequence | apparent Kd [1] | apparent Kd [2] | apparent Kd [3] | apparent Kd [4] |
| --- | --- | --- | --- | --- |
| AUAAAACAUGAGGAUCACCCAUGUAAUAAGAACCGAGGAUAUGGAAAUAAUAAUAAUAAACCAGAAGGUGGUGAUC | 0.146 µM | 0.326 µM |  |  |
| CACGAUGAUGUAGGAUAUAUGCUGGAAUACAGCAUAGAAGGACAUGAGGAUCACCCAUGUUAAGUGCCUCCAAAUAACAUCGUG |  |  | 0.0157 µM | 0.0217 µM |
| GCCUUAUCAGUCAGGAUAUACAAUAAAAUAAUUAAGUAGAAGGGACAUGAGGAUCACCCAUGUACAUUACAUUG |  |  | 0.0186 µM | 0.0535 µM |
| ACCUUGUCAGGAUAUCCUAUUUUUUGUUUUAUAUUUACUAUGGAGAAGGGACAUGAGGAUCACCCAUGUUGGUC |  |  | 0.0387 µM | 0.0502 µM |
| GCAGAUCAAGUGAGGAUAUCGUCUACCUCGGUAGACGAGAAGGCACAUGAGGAUCACCCAUGUGAUUGAUCUGC |  |  | 0.0175 µM | 0.0236 µM |
| UUGAAUCGAAACAUGAGGAUCACCCAUGUGUCGUAAUUGACAUAGGAUAUGUAUAUACUUUUAUAAUAGAAGGAUGACGAUACU | 0.00909 µM | 0.00794 µM |  |  |
| AGAUCACAUGAGGAUCACCCAUGUCAGGAUAUGAUACUAUGUACUUCGGUACAUAGUAUCAGAAGGGAUAUGAA |  |  | 0.0952 µM | 0.193 µM |
| AAGAGGAAAGCAGGAUAUCUAUAGGCUCCUUAACAUGAGGAUCACCCAUGUAGAGAAGGGCUAAGACCGACUCUUCGGAGUUGG |  |  | 0.00869 µM | 0.0253 µM |
| GGCUUCUUCACAGGAUAUGGUUUUUUAAGUAUACAUGAGGAUCACCCAUGUCCAGAAGGGUGAGGGUUCGGCGUGCGGUGUCGG | 0.384 µM | 0.0427 µM |  |  |
| UAAUCUCAGAUAGGAUAUAUAGGAUGAUUUAAGACUGAACAUGAGGAUCACCCAUGUGAUUAUCUGUAGAAGGAUCAAUUACCC | 0.392 µM | 0.351 µM |  |  |
| ACUGUGCAUUAGAAGGGUGCGCGGCAAUCGCGCACAGGAUAUGAUGACAUGAGGAUCACCCAUGUCUGUGUUACCUGGGUGUCG |  |  | 0.0191 µM | 0.135 µM |
| UUCAGCUCGUCAGGAUAUACGUCACUGCUUCGGCAGUGUGGUAAGAUCACAUGAGGAUCACCCAUGUAGAAGGGACGAGCUGAU |  |  | 0.0119 µM | 0.274 µM |
| AGUAAACAUGAGGAUCACCCAUGUGGUGGCCCAUGAGGAUAUCCAUGCGCAAUACGCAUAGGAGAAGGCAUAGCCA | 0.0621 µM | 0.123 µM |  |  |
| CCGGAAGUACAGGAUAUCGUAUCGGAAACGAUACGAGAAGGGUAUACAUGAGGAUCACCCAUGUGUCCUACCGG |  |  | 0.0287 µM | 0.0279 µM |
| ACAUGAGGAUCACCCAUGUACAUGGGUUUAAUUGUGUGUUACUAGGAUAUGUAUUUGAAUUUACAACAGAAGGAGUAUUACUGU |  |  | 0.621 µM | 0.179 µM |
| UUGGUAUUCGUAGGAUAUCUGUCGCCACCGUGUGGAGAAGGACGAACAUGAGGAUCACCCAUGUAUCAUGGUGUGGGCUUUGUU |  |  | 0.504 µM | 0.47 µM |
| GAAUAAUUGAUCCAUUUUUAAAACAUGAGGAUCACCCAUGUGCAGGAUAUCGAUAGUUUUAGAUUCGAGAAGGGCAAGAACUGU |  |  | 0.0882 µM | 0.149 µM |
| AGGAAGUGAGGAUAUGCAGUAGCUAGUGGACGCUAGCACAUGUAGAAGGCACAUGAGGAUCACCCAUGUUUAAA |  |  | 0.0305 µM | 0.0283 µM |
| CUUCUCAAAGGAUAUCACGGUAAUAACAUGAGGAUCACCCAUGUGCAAUUCGUGUCCCUGUGAGAAGGUUGAGAAG |  |  | 0.0105 µM | 0.0182 µM |
| CGCUGCCACGCAGGAUAUGCAUUGGAUUACAAUGCAGAAGGGCGAUUACAUGAGGAUCACCCAUGUGUCGGCAGUGAAGAAGAG | 0.657 µM | 0.0449 µM |  |  |
| GAGUGACAUGAGGAUCACCCAUGUGAGGAUAUCGGCCGGACCUUGUUAGCUUCCACCGCGAGAAGGCACAUCGG |  |  | 0.0233 µM | 0.0279 µM |
| UUGUACCGGUGAGGAUAUUUUUAAUAGAACUUUAUGAUAUACAUGAGGAUCACCCAUGUUACUUUAAAGAAGGCAUCGGAUUAU |  |  | 0.0189 µM | 0.0148 µM |
| CCUAUGUGAGGAUAUGGUGUUGGCCACAAGGAAAAGCUCCUCCAGAAGGCACAUGAGGAUCACCCAUGUCGUGG |  |  | 0.0215 µM | 0.115 µM |
| GGUACCAUCACAGGAUAUGCUUUCCUUUGGGAAGCAGAAGGGUGUAACAUGAGGAUCACCCAUGUGGUGCCAGGGCGCGAGCCC | 0.182 µM | 0.0168 µM |  |  |

Source: the EternaBench riboswitch data
